Data: ChEMBL document CHEMBL3608261, “Metabolically programmed iron chelators” (Bioorg Med Chem, 2015)

How the values were obtained:
[1] = system: Rattus norvegicus; assay: Drug metabolism in Sprague-Dawley rat heart assessed as (S)-4'-(3-carboxypropyloxy)-DADFT level at 300 umol/kg, sc after 0.5 to 1 hrs by HPLC analysis; format: ADME, organism-based; conditions: in vivo
Outline: (§1)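 Single sc injection in male Sprague-Dawley rats (250–350 g) of the monosodium salt at 300 µmol/kg, n=3 per time point, killed by CO2 at 0.5–8 h. Plasma came from citrated cardiac blood; organs were frozen. Homogenates were made 1:3 in 0.5 N HClO4, given a methanol rinse, held 30 min at −20 °C, centrifuged, diluted in pH 3.0 phosphate/CH3CN and filtered. RP-amide HPLC, UV 310 nm; values are means, nmol/g wet weight or µM.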

[2] = system: Rattus norvegicus; assay: Drug metabolism in Sprague-Dawley rat plasma assessed as parent compound and metabolite level at 300 umol/kg, sc after 8 hrs by HPLC analysis; format: ADME, organism-based; conditions: in vivo, read-out: Drug metabolism
Outline: (§2)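 Rats (male Sprague-Dawley, 250–350 g) were dosed sc once with the monosodium salt, 300 µmol/kg, three animals per time point up to 8 h. Plasma came from citrated cardiac blood; liver was frozen after CO2 euthanasia. Parent and metabolites were quantified by HPLC with UV at 310 nm against linear calibration curves (detection limit 0.25 µM, linear 1–1000 µM). Data are means.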

[3] = system: Rattus norvegicus; assay: Toxicity in Sprague-Dawley rat assessed as mortality at 384 umol/kg, po qd for 10 days; format: organism-based; conditions: in vivo, 240 h
Outline: (§3)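 Male Sprague-Dawley rats (n=5, 375–400 g) with normal iron stores, housed singly in metabolic cages and weighed daily. Drug given po by gavage as monosodium salt once daily for 10 days, dosed in the morning after overnight fast; fed ~3 h post-drug. Euthanized day 11; CBC, serum chemistries and 25 tissues/rat for outside histopathology; age-matched untreated controls.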

[4] = system: Rattus norvegicus; assay: Drug metabolism in Sprague-Dawley rat pancreas assessed as (S)-4'-(3-carboxypropyloxy)-DADFT level at 300 umol/kg, sc after 0.5 hrs by HPLC analysis; format: ADME, organism-based; conditions: in vivo; outline: as §1
[5] = system: Rattus norvegicus; assay: Drug metabolism in Sprague-Dawley rat plasma assessed as (S)-4'-(carboxymethoxy)-DADFT level at 300 umol/kg, sc after 8 hrs by HPLC analysis; format: ADME, organism-based; conditions: in vivo; outline: as §1
[6] = system: Rattus norvegicus; assay: Drug metabolism in Sprague-Dawley rat liver assessed as parent compound and (S)-4'-(3-carboxypropyloxy)-DADFT level at 300 umol/kg, sc after 8 hrs by HPLC analysis; format: ADME, organism-based; conditions: in vivo; outline: as §1
[7] = system: Rattus norvegicus; assay: Drug metabolism in Sprague-Dawley rat kidney assessed as (S)-4'-(3-carboxypropyloxy)-DADFT level at 300 umol/kg, sc after 0.5 to 1 hrs by HPLC analysis; format: ADME, organism-based; conditions: in vivo; outline: as §1
[8] = system: Rattus norvegicus; assay: Drug metabolism in Sprague-Dawley rat heart assessed as (S)-4'-(carboxymethoxy)-DADFT level at 300 umol/kg, sc after 1 hr by HPLC analysis; format: ADME, organism-based; conditions: in vivo; outline: as §1
[9] = system: Rattus norvegicus; assay: Drug metabolism in Sprague-Dawley rat pancreas assessed as (S)-4'-(3-carboxypropyloxy)-DADFT level at 300 umol/kg, sc after 4 to 8 hrs by HPLC analysis; format: ADME, organism-based; conditions: in vivo; outline: as §1
[10] = system: Rattus norvegicus; assay: Drug metabolism in Sprague-Dawley rat plasma assessed as parent compound and metabolite level at 300 umol/kg, sc after 4 hrs by HPLC analysis; format: ADME, organism-based; conditions: in vivo; outline: as §2
[11] = system: Rattus norvegicus; assay: Drug metabolism in Sprague-Dawley rat pancreas assessed as parent compound level at 300 umol/kg, sc after 0.5 hrs by HPLC analysis; format: ADME, organism-based; conditions: in vivo; outline: as §1
[12] = system: Rattus norvegicus; assay: Drug metabolism in Sprague-Dawley rat heart assessed as parent compound level at 300 umol/kg, sc after 0.5 hrs by HPLC analysis; format: ADME, organism-based; conditions: in vivo; outline: as §1
[13] = Performance ratio, ratio of iron clearing efficiency in […] at 75 umol/kg, po to iron clearing efficiency in bile duct cannulated Sprague-Dawley rat at 300 umol/kg, po; format: functional
Outline: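 Performance ratio = mean ICE in iron-overloaded Cebus apella (75 µmol/kg) divided by mean ICE in bile duct-cannulated rats (300 µmol/kg), by the same route.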

[14] = system: Sapajus apella; assay: Iron clearing efficiency in bile duct cannulated Cebus apella assessed as clearance of iron in bile at 75 umol/kg, po measured at 3 hrs intervals for up to 48 hrs relative to control; format: functional
[15] = system: Rattus norvegicus; assay: Drug metabolism in Sprague-Dawley rat kidney assessed as (S)-4'-(carboxymethoxy)-DADFT level at 300 umol/kg, sc after 1 hr by HPLC analysis; format: ADME, organism-based; conditions: in vivo; outline: as §1
[16] = system: Rattus norvegicus; assay: Drug metabolism in Sprague-Dawley rat heart assessed as (S)-4'-(carboxymethoxy)-DADFT level at 300 umol/kg, sc after 0.5 hrs by HPLC analysis; format: ADME, organism-based; conditions: in vivo; outline: as §1
[17] = system: Rattus norvegicus; assay: Drug metabolism in Sprague-Dawley rat kidney assessed as (S)-4'-(carboxymethoxy)-DADFT level at 300 umol/kg, sc after 8 hrs by HPLC analysis; format: ADME, organism-based; conditions: in vivo; outline: as §1
[18] = system: Rattus norvegicus; assay: Drug metabolism in Sprague-Dawley rat pancreas assessed as (S)-4'-(5-carboxypentyloxy)-DADFT level at 300 umol/kg, sc after 4 to 8 hrs by HPLC analysis; format: ADME, organism-based; conditions: in vivo; outline: as §1
[19] = system: Rattus norvegicus; assay: Drug metabolism in Sprague-Dawley rat kidney assessed as (S)-4'-(5-carboxypentyloxy)-DADFT level at 300 umol/kg, sc after 0.5 to 1 hrs by HPLC analysis; format: ADME, organism-based; conditions: in vivo; outline: as §1
[20] = system: Rattus norvegicus; assay: Drug metabolism in Sprague-Dawley rat liver assessed as parent compound and metabolite level at 300 umol/kg, sc after 8 hrs by HPLC analysis; format: ADME, organism-based; conditions: in vivo; outline: as §2
[21] = system: Rattus norvegicus; assay: Iron clearing efficiency in bile duct cannulated Sprague-Dawley rat assessed as clearance of iron in bile at 300 umol/kg, po measured at 3 hrs intervals for up to 48 hrs relative to control; format: functional
Outline: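 Non-iron-overloaded male Sprague-Dawley rats (400–450 g) with cannulated bile ducts received 300 µmol/kg po or sc. […] Bile was sampled every 3 h for up to 48 h and urine at 24 h intervals. ICE = (treated minus control iron excretion) / theoretical output (2:1 ligand:Fe) × 100 over 48 h. Mean ± SEM.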

[22] = system: Rattus norvegicus; assay: Iron clearing efficiency in bile duct cannulated Sprague-Dawley rat assessed as clearance of iron in urine at 300 umol/kg, po measured at 3 hrs intervals for up to 48 hrs relative to control; format: functional
[23] = system: Rattus norvegicus; assay: Drug metabolism in Sprague-Dawley rat heart assessed as (S)-4'-(5-carboxypentyloxy)-DADFT level at 300 umol/kg, sc up to 8 hrs by HPLC analysis; format: ADME, organism-based; conditions: in vivo; outline: as §1
[24] = system: Rattus norvegicus; assay: Drug metabolism in Sprague-Dawley rat pancreas assessed as (S)-4'-(carboxymethoxy)-DADFT level at 300 umol/kg, sc after 4 to 8 hrs by HPLC analysis; format: ADME, organism-based; conditions: in vivo; outline: as §1
[25] = system: Rattus norvegicus; assay: Drug metabolism in Sprague-Dawley rat liver assessed as (S)-4'-(5-carboxypentyloxy)-DADFT level at 300 umol/kg, sc after 0.5 to 1 hrs by HPLC analysis; format: ADME, organism-based; conditions: in vivo; outline: as §1
[26] = system: Rattus norvegicus; assay: Toxicity in Sprague-Dawley rat assessed as histopathology at 384 umol/kg, po qd for 10 days; format: organism-based; conditions: in vivo, 240 h; outline: as §3
[27] = system: Rattus norvegicus; assay: Drug metabolism in Sprague-Dawley rat pancreas assessed as (S)-4'-(5-carboxypentyloxy)-DADFT level at 300 umol/kg, sc after 0.5 to 8 hrs by HPLC analysis; format: ADME, organism-based; conditions: in vivo; outline: as §1
[28] = system: Rattus norvegicus; assay: Drug metabolism in Sprague-Dawley rat pancreas assessed as (S)-4'-(3-carboxypropyloxy)-DADFT level at 300 umol/kg, sc after 1 hr by HPLC analysis; format: ADME, organism-based; conditions: in vivo; outline: as §1
[29] = system: Rattus norvegicus; assay: Drug metabolism in Sprague-Dawley rat heart assessed as (S)-4'-(carboxymethoxy)-DADFT level at 300 umol/kg, sc after 2 to 8 hrs by HPLC analysis; format: ADME, organism-based; conditions: in vivo; outline: as §1
[30] = system: Rattus norvegicus; assay: Drug metabolism in Sprague-Dawley rat kidney assessed as (S)-4'-(carboxymethoxy)-DADFT level at 300 umol/kg, sc after 2 hrs by HPLC analysis; format: ADME, organism-based; conditions: in vivo; outline: as §1
[31] = system: Rattus norvegicus; assay: Drug metabolism in Sprague-Dawley rat kidney assessed as (S)-4'-(carboxymethoxy)-DADFT level at 300 umol/kg, sc after 0.5 hrs by HPLC analysis; format: ADME, organism-based; conditions: in vivo; outline: as §1
[32] = system: Rattus norvegicus; assay: Drug metabolism in Sprague-Dawley rat kidney assessed as (S)-4'-(3-carboxypropyloxy)-DADFT level at 300 umol/kg, sc after 8 hrs by HPLC analysis; format: ADME, organism-based; conditions: in vivo; outline: as §1
[33] = system: Rattus norvegicus; assay: Toxicity in Sprague-Dawley rat assessed as BUN level in blood at 384 umol/kg, po qd for 10 days; format: organism-based; conditions: in vivo, 240 h
Outline: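 Male Sprague-Dawley rats (n=5, 375–400 g) with normal iron stores were housed in metabolic cages. Drug was given po as the monosodium salt, once daily for 10 days at 384 µmol/kg/day. Rats were fasted overnight, dosed in the morning, and fed about 3 h post-drug. They were euthanized on day 11, and blood was taken for serum chemistry including BUN. Age-matched untreated rats served as controls.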

In the case of C[C@]1(C(=O)O)CSC(c2ccc(OCCCCCCO)cc2O)=N1, the Drug metabolism [1] is reported as 46 nmol/g, the concentration [2] is reported as 23 µM and the Activity [3] is reported as “Non-toxic”. For the same compound, the Drug metabolism [4] was 19 nmol/g, the Drug metabolism [5] was “metabolite_detected” and the Drug metabolism [6] was “metabolite_notdetected”. For the same compound, the Drug metabolism [7] was 300 nmol/g, the Drug metabolism [8] was 23 nmol/g and the Drug metabolism [9] was “metabolite_notdetected”. The Drug metabolism [10] was “Not Active”, the Drug metabolism [11] was less than 5 nmol/g and the Drug metabolism [12] was 26 nmol/g. For the same compound, the Ratio [13] was 2.2, the Activity [14] was 90% and the Drug metabolism [15] was 201 nmol/g. The Drug metabolism [16] was 17 nmol/g, the Drug metabolism [17] was 5 nmol/g and the Drug metabolism [18] was “metabolite_notdetected”. For the same compound, the Drug metabolism [19] was “metabolite_detected”, the Drug metabolism [20] was “metabolite_detected” and the Activity [21] was 96%. For the same compound, the Activity [22] was 4%, the Drug metabolism [23] was “metabolite_notdetected” and the Drug metabolism [24] was “metabolite_notdetected”. For the same compound, the Drug metabolism [25] was “metabolite_detected”, the Activity [26] was “Non-toxic” and the Drug metabolism [27] was “metabolite_notdetected”. The Drug metabolism [28] was 23 nmol/g, the Drug metabolism [29] was “metabolite_notdetected” and the Drug metabolism [30] was 161 nmol/g. The Drug metabolism [31] was 156 nmol/g, the Drug metabolism [32] was “metabolite_notdetected” and the Activity [33] was 20 mg/dL.
